Experimental data from paper PMC2901902 (Nature, 2010).

Legend:
[1] = test system: H3K14ac at the mouse Pitx2 promoter site; assay: Re-ChIP; format: cell-based; conditions: transfected C2C12 cells, qualitative
[2] = test system: H3K14ac sites in the C2C12 cell nucleus; assay: Immunofluorescence co-localization with H3K14ac in C2C12 cell nucleus; format: cell-based, mouse; conditions: ectopically expressed EGFP-fusion DPF3b; confocal fluorescence imaging
Method in brief: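 C2C12 myoblasts grown in DMEM with 10% fetal calf serum were transfected with full-length human DPF3b fused to EGFP. H3K14ac was stained with the same anti-H3K14ac antibody used for ChIP and a Texas Red-conjugated secondary. Nuclear overlap of the EGFP and Texas Red signals was imaged on an automated confocal microscope and images were overlaid.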

Pitx2 = assay: Endogenous Pitx2 transcript level in transfected C2C12 cells; format: cell-based, mouse; conditions: C2C12 cells 2 days following transfection

B1: DPF3b: full length human DPF3b cloned into pEGFP-C1 vector, transfected in C2C12 cells (protein)
chain: MATVIHNPLKALGDQFYKEAIEHCRSYNSRLCAERSVRLPFLDSQTGVAQNNCYIWMEKRHRGPGLAPGQLYTYPARCWRKKRRLHPPEDPKLRLLEIKPEVELPLKKDGFTSESTTLEALLRGEGVEKKVDAREEESIQEIQRVLENDENVEEGNEEEDLEEDIPKRKNRTRGRARGSAGGRRRHDAASQEDHDKPYVCDICGKRYKNRPGLSYHYAHTHLASEEGDEAQDQETRSPPNHRNENHRPQKGPDGTVIPNNYCDFCLGGSNMNKKSGRPEELVSCADCGRSGHPTCLQFTLNMTEAVKTYKWQCIECKSCILCGTSENDDQLLFCDDCDRGYHMYCLNPPVAEPPEGSWSCHLCWELLKEKASAFGCQA
modifications: left off: EGFP, end not stated, kept
DPF3b/H3K14ac interaction at Pitx2 promoter [1]: interacts with H3K14ac at the Pitx2 promoter site
co-localization with H3K14ac sites in C2C12 cell nucleus [2]: co-localized with H3K14ac sites
enhancement of endogenous Pitx2 transcript (Pitx2): more than 3 fold
